Assay results as given in ChEMBL document CHEMBL4265927, “Systematic variation of the benzoylhydrazine moiety of the GluN2A selective NMDA receptor antagonist TCN-201” (Eur J Med Chem, 2018).
One block for each compound: values may come before it. Activity calls are given as the source filed them. The calls are words filed in the database; no cut-off is given here.

What was measured:
Format in all cases: cell-based
[1] = (§1) Negative allosteric modulation of GluN1a/GluN2A receptor (unknown origin) expressed in Xenopus laevis oocytes assessed as inhibition of (S)-glutamate/glycine-induced channel current at -70 mV holding potential in presence of 10 uM glycine by two electrode voltage clamp based electrophysiology assay; conditions: Homo sapiens
How it was run: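 Rat wild-type GluN1a and GluN2A cRNA (0.8 ng each) injected into defolliculated oocytes. TEVC at room temperature in Mg2+-free Ba2+-Ringer (10 mM HEPES, 90 mM NaCl, 1 mM KCl, 1.5 mM BaCl2, pH 7.4). Compound was diluted from DMSO stock into (S)-glutamate/glycine agonist solution over a 1 nM–10 range. There were 5 oocytes per concentration. The logistic fit had minimal and maximal inhibition fixed at 0% and 100%.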

Homo sapiens [2] = species: Homo sapiens; test: as §1, with “current at 200 nM at -70 mV” for “current at -70 mV”, “presence of 30 uM glycine” for “presence of 10 uM glycine”
How it was run: (§2)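 Oocytes co-injected with 0.8 ng each of rat GluN1a and GluN2A cRNA were recorded by TEVC at room temperature in Mg2+-free Ba2+-Ringer, pH 7.4. Compound was fixed at 200 nM. Currents were evoked by (S)-glutamate with glycine at 1, 3, 10 and 30. There were 3 oocytes per glycine level. Mean inhibition was fitted linearly (y = a + b*x) to give intercept and slope.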

[3] = Negative allosteric modulation of GluN1a/GluN2B receptor (unknown origin) expressed in Xenopus laevis oocytes assessed as inhibition of (S)-glutamate/glycine-induced channel current at 10 uM at -70 mV holding potential by two electrode voltage clamp based electrophysiology assay; conditions: Homo sapiens
How it was run: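 For selectivity, oocytes received 0.8 ng GluN1a plus 0.8 ng GluN2B rat cRNA. TEVC was at room temperature in Mg2+-free Ba2+-Ringer, pH 7.4, with (S)-glutamate/glycine stimulation. Compounds were at 10 µM, giving 0.1% DMSO in the test solution. There were 4–5 oocytes per compound.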

Homo sapiens [4] = species: Homo sapiens; test: as §1, with “current at 200 nM at -70 mV” for “current at -70 mV”, “presence of 1 to 3 uM glycine” for “presence of 10 uM glycine”; how it was run: as §2
[5] = as §1, with “current at 200 nM at -70 mV” for “current at -70 mV”, “presence of 1 to 10 uM” for “presence of 10 uM”; conditions: Homo sapiens; how it was run: as §2
[6] = Negative allosteric modulation of GluN1a/GluN2A receptor (unknown origin) expressed in Xenopus laevis oocytes assessed as inhibition of (S)-glutamate/glycine-induced channel current at 500 nM at -70 mV holding potential by two electrode voltage clamp based electrophysiology assay relative to control TCN-201; conditions: Homo sapiens
How it was run: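 The screen ran on GluN1a/GluN2A oocytes (0.8 ng of each rat cRNA) by room-temperature TEVC in Mg2+-free Ba2+-Ringer, pH 7.4, with (S)-glutamate/glycine activation. Compounds were at 500 nM. Inhibition was normalized to that of the reference antagonist at 500 nM, tested in the same series of experiments. n is the number of independent oocytes.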

[7] = as §1, with “current at 200 nM at -70 mV” for “current at -70 mV”, “presence of 1 to 30 uM glycine” for “presence of 10 uM glycine”; conditions: Homo sapiens; how it was run: as §2
[8] = Negative allosteric modulation of GluN1a/GluN2A receptor (unknown origin) expressed in Xenopus laevis oocytes assessed as inhibition of (S)-glutamate/glycine-induced channel current at -70 mV holding potential in presence of 3 uM glycine by two electrode voltage clamp based electrophysiology assay; conditions: Homo sapiens

IC50 [1]: 512 nM
inhibition (Homo sapiens [2]): Active
inhibition [3]: inactive
inhibition (Homo sapiens [4]): inactive
inhibition [5]: Active
Compound: O=C(NNC(=O)c1ccc(CNS(=O)(=O)c2ccc(F)c(Cl)c2)cc1)c1ccccc1

Ratio [6]: 1.28
Compound: O=C(NNC(=O)c1cc2ccccc2[nH]1)c1ccc(CNS(=O)(=O)c2ccc(F)c(Cl)c2)cc1

inhibition (Homo sapiens [2]): Active
inhibition [7]: Active
inhibition [5]: Active
IC50 [8]: 198 nM
Compound: Cc1ncc(CNC(=O)c2cnc(CNS(=O)(=O)c3ccc(F)c(F)c3)c(C)n2)s1

Ratio [6]: 0.58
Compound: O=C(NNC(=O)c1cc2ccccc2s1)c1ccc(CNS(=O)(=O)c2ccc(F)c(Cl)c2)cc1

Ratio [6]: 0.52
Compound: O=C(NNC(=O)N1CCOCC1)c1ccc(CNS(=O)(=O)c2ccc(F)c(Cl)c2)cc1

Ratio [6]: 1.2
Compound: O=C(NNC(=O)c1ccc[nH]1)c1ccc(CNS(=O)(=O)c2ccc(F)c(Cl)c2)cc1

IC50 [1]: 222 nM
inhibition [3]: inactive
inhibition [7]: Active
inhibition [5]: Active
Compound: O=C(NNC(=O)c1cccs1)c1ccc(CNS(=O)(=O)c2cccc(Br)c2)cc1

IC50 [1]: 204 nM
Compound: O=C(NNC(=O)c1ccc(CNS(=O)(=O)c2cccc(Br)c2)cc1)c1ccccc1

Ratio [6]: 0.44
Compound: O=C(NNC(=O)c1ccc2ccccc2c1)c1ccc(CNS(=O)(=O)c2ccc(F)c(Cl)c2)cc1

Ratio [6]: 0.58
Compound: O=C(NNS(=O)(=O)c1ccccc1)c1ccc(CNS(=O)(=O)c2ccc(F)c(Cl)c2)cc1

Ratio [6]: 0.3
Compound: O=C(O)CCC(=O)NNC(=O)c1ccc(CNS(=O)(=O)c2ccc(F)c(Cl)c2)cc1

Ratio [6]: 0.92
Compound: O=C(NNC(=O)c1ccncn1)c1ccc(CNS(=O)(=O)c2ccc(F)c(Cl)c2)cc1

Ratio [6]: 0.31
Compound: O=S(=O)(NCc1ccc(-c2nnc(-c3ccccc3)o2)cc1)c1ccc(F)c(Cl)c1

IC50 [1]: 198 nM
inhibition [3]: inactive
Ratio [6]: 1.35
inhibition [7]: Active
inhibition [5]: Active
Compound: O=C(NNC(=O)c1cccs1)c1ccc(CNS(=O)(=O)c2ccc(F)c(Cl)c2)cc1

Ratio [6]: 0.64
Compound: O=C(Cc1ccccc1)NNC(=O)c1ccc(CNS(=O)(=O)c2ccc(F)c(Cl)c2)cc1

Ratio [6]: 1.1
Compound: O=C(NNC(=O)c1ccco1)c1ccc(CNS(=O)(=O)c2ccc(F)c(Cl)c2)cc1

Ratio [6]: 0.73
Compound: O=C(NNCc1ccccc1)c1ccc(CNS(=O)(=O)c2ccc(F)c(Cl)c2)cc1

IC50 [1]: 216 nM
inhibition [3]: inactive
Ratio [6]: 1.33
inhibition [7]: Active
inhibition [5]: Active
Compound: O=C(NNC(=O)c1c[nH]c2ccccc12)c1ccc(CNS(=O)(=O)c2ccc(F)c(Cl)c2)cc1

inhibition [3]: inactive
Compound: CC(C(O)c1ccc(O)cc1)N1CCC(Cc2ccccc2)CC1 (configuration not stated)
